# Results published in ChEMBL document CHEMBL1811814, “Synthesis and evaluation of indole, pyrazole, chromone and pyrimidine based conjugates for tumor growth inhibitory activities--development of highly efficacious cytotoxic agents” (Eur J Med Chem, 2010).
# What was measured:
# Format in all cases: functional
# Parameters in all cases: scale not given: the % may be the effect or the level left
# CCRF-CEM = assay: Growth inhibition of human CCRF-CEM cells assessed tumor cell growth at 10^-5 M
# Summary of the method: (§1)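 NCI 60-human-tumor-cell-line panel screen. Each compound was tested at a single concentration of 10^-5 M, and percent growth of tumor cells was recorded for each cell line. Growth inhibition was expressed from these percent-growth values.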
# HL-60(TB) = assay: Growth inhibition of human HL-60(TB) cells assessed tumor cell growth at 10^-5 M
# Summary of the method: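 HL-60(TB), part of the 60-line panel, tested at a single concentration of 10^-5 M. The read-out is percent tumor cell growth relative to untreated growth.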
# K562 = assay: Growth inhibition of human K562 cells assessed tumor cell growth at 10^-5 M; summary of the method: as §1
# MOLT-4 = assay: Growth inhibition of human MOLT4 cells assessed tumor cell growth at 10^-5 M; summary of the method: as §1
# [1] = Growth inhibition of human […] cells assessed tumor cell growth at 10^-5 M; summary of the method: as §1
# SR = assay: Growth inhibition of human SR cells assessed tumor cell growth at 10^-5 M
# Summary of the method: (§2)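 Single-dose screen at 10^-5 M across the 60 human tumor cell line panel, run to NCI standards. The value is the percent growth of each cell line in the presence of compound. Compounds active at this dose moved on to five-concentration testing (10^-4 to 10^-8 M).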
# A549 = assay: Growth inhibition of human A549 cells assessed tumor cell growth at 10^-5 M; summary of the method: as §1
# EKVX = assay: Growth inhibition of human EKVX cells assessed tumor cell growth at 10^-5 M; summary of the method: as §1
# HOP-62 = assay: Growth inhibition of human HOP62 cells assessed tumor cell growth at 10^-5 M; summary of the method: as §1
# HOP-92 = assay: Growth inhibition of human HOP92 cells assessed tumor cell growth at 10^-5 M; summary of the method: as §1
# NCI-H226 = assay: Growth inhibition of human NCI-H226 cells assessed tumor cell growth at 10^-5 M; summary of the method: as §1
# NCI-H23 = assay: Growth inhibition of human NCI-H23 cells assessed tumor cell growth at 10^-5 M; summary of the method: as §1
# NCI-H322M = assay: Growth inhibition of human NCI-H322M cells assessed tumor cell growth at 10^-5 M; summary of the method: as §1
# NCI-H460 = assay: Growth inhibition of human NCI-H460 cells assessed tumor cell growth at 10^-5 M; summary of the method: as §1
# NCI-H522 = assay: Growth inhibition of human NCI-H522 cells assessed tumor cell growth at 10^-5 M; summary of the method: as §1
# COLO 205 = assay: Growth inhibition of human COLO205 cells assessed tumor cell growth at 10^-5 M; summary of the method: as §1
# HCC 2998 = assay: Growth inhibition of human HCC2998 cells assessed tumor cell growth at 10^-5 M; summary of the method: as §1
# HCT-116 = assay: Growth inhibition of human HCT116 cells assessed tumor cell growth at 10^-5 M; summary of the method: as §1
# HCT-15 = assay: Growth inhibition of human HCT15 cells assessed tumor cell growth at 10^-5 M; summary of the method: as §1
# HT-29 = assay: Growth inhibition of human HT-29 cells assessed tumor cell growth at 10^-5 M; summary of the method: as §1
# KM12 = assay: Growth inhibition of human KM12 cells assessed tumor cell growth at 10^-5 M; summary of the method: as §1
# SW-620 = assay: Growth inhibition of human SW620 cells assessed tumor cell growth at 10^-5 M; summary of the method: as §2
# SF-268 = assay: Growth inhibition of human SF268 cells assessed tumor cell growth at 10^-5 M; summary of the method: as §1
# SF-295 = assay: Growth inhibition of human SF295 cells assessed tumor cell growth at 10^-5 M; summary of the method: as §1
# SF-539 = assay: Growth inhibition of human SF539 cells assessed tumor cell growth at 10^-5 M; summary of the method: as §1
# SNB-19 = assay: Growth inhibition of human SNB19 cells assessed tumor cell growth at 10^-5 M; summary of the method: as §2
# SNB-75 = assay: Growth inhibition of human SNB75 cells assessed tumor cell growth at 10^-5 M; summary of the method: as §2
# U-251 = assay: Growth inhibition of human U251 cells assessed tumor cell growth at 10^-5 M; summary of the method: as §2
# LOX IMVI = assay: Growth inhibition of human LOXIMVI cells assessed tumor cell growth at 10^-5 M; summary of the method: as §1
# Malme-3M = assay: Growth inhibition of human MALME-3M cells assessed tumor cell growth at 10^-5 M; summary of the method: as §1
# M14 = assay: Growth inhibition of human M14 cells assessed tumor cell growth at 10^-5 M; summary of the method: as §1
# MDA-MB-435 = assay: Growth inhibition of human MDA-MB-435 cells assessed tumor cell growth at 10^-5 M; summary of the method: as §1
# SK-MEL-2 = assay: Growth inhibition of human SK-MEL-2 cells assessed tumor cell growth at 10^-5 M; summary of the method: as §1
# SK-MEL-28 = assay: Growth inhibition of human SK-MEL-28 cells assessed tumor cell growth at 10^-5 M; summary of the method: as §1
# SK-MEL-5 = assay: Growth inhibition of human SK-MEL-5 cells assessed tumor cell growth at 10^-5 M; summary of the method: as §1
# UACC-257 = assay: Growth inhibition of human UACC257 cells assessed tumor cell growth at 10^-5 M; summary of the method: as §2
# UACC-62 = assay: Growth inhibition of human UACC62 cells assessed tumor cell growth at 10^-5 M; summary of the method: as §2
# IGROV-1 = assay: Growth inhibition of human IGROV1 cells assessed tumor cell growth at 10^-5 M; summary of the method: as §1
# OVCAR-3 = assay: Growth inhibition of human OVCAR3 cells assessed tumor cell growth at 10^-5 M; summary of the method: as §1
# OVCAR-4 = assay: Growth inhibition of human OVCAR4 cells assessed tumor cell growth at 10^-5 M; summary of the method: as §1
# OVCAR-5 = assay: Growth inhibition of human OVCAR5 cells assessed tumor cell growth at 10^-5 M; summary of the method: as §1
# OVCAR-8 = assay: Growth inhibition of human OVCAR8 cells assessed tumor cell growth at 10^-5 M; summary of the method: as §1
# NCI/ADR-RES = assay: Growth inhibition of human NCI/ADR-RES cells assessed tumor cell growth at 10^-5 M; summary of the method: as §1
# SK-OV-3 = assay: Growth inhibition of human SKOV3 cells assessed tumor cell growth at 10^-5 M; summary of the method: as §1
# 786-0 = assay: Growth inhibition of human 786-0 cells assessed tumor cell growth at 10^-5 M; summary of the method: as §1
# A498 = assay: Growth inhibition of human A498 cells assessed tumor cell growth at 10^-5 M; summary of the method: as §1
# ACHN = assay: Growth inhibition of human ACHN cells assessed tumor cell growth at 10^-5 M; summary of the method: as §1
# CAKI-1 = assay: Growth inhibition of human Caki1 cells assessed tumor cell growth at 10^-5 M; summary of the method: as §1
# RXF 393 = assay: Growth inhibition of human RXF393 cells assessed tumor cell growth at 10^-5 M; summary of the method: as §1
# SN12C = assay: Growth inhibition of human SN12C cells assessed tumor cell growth at 10^-5 M; summary of the method: as §1
# TK-10 = assay: Growth inhibition of human TK10 cells assessed tumor cell growth at 10^-5 M; summary of the method: as §2
# UO-31 = assay: Growth inhibition of human UO31 cells assessed tumor cell growth at 10^-5 M; summary of the method: as §2
# PC-3 = assay: Growth inhibition of human PC3 cells assessed tumor cell growth at 10^-5 M; summary of the method: as §1
# DU-145 = assay: Growth inhibition of human DU145 cells assessed tumor cell growth at 10^-5 M; summary of the method: as §1
# MCF7 = assay: Growth inhibition of human MCF7 cells assessed tumor cell growth at 10^-5 M; summary of the method: as §1
# MDA-MB-231 = assay: Growth inhibition of human MDA-MB-231 cells assessed tumor cell growth at 10^-5 M; summary of the method: as §1
# [2] = Growth inhibition of human Hs 578T cells assessed tumor cell growth at 10^-5 M; summary of the method: as §1
# BT-549 = assay: Growth inhibition of human BT549 cells assessed tumor cell growth at 10^-5 M; summary of the method: as §1
# T47D = assay: Growth inhibition of human T47D cells assessed tumor cell growth at 10^-5 M; summary of the method: as §2
# MDA-MB-468 = assay: Growth inhibition of human MDA-MB-468 cells assessed tumor cell growth at 10^-5 M; summary of the method: as §1
smiles,measurement,setting,value
CC1=NN(c2cccc(Cl)c2)C(=O)/C1=C\c1cn(Cc2ccccc2)c2ccccc12,Activity,CCRF-CEM,109.04%
same,Activity,HL-60(TB),99.67%
same,Activity,K562,93.59%
same,Activity,MOLT-4,89.6%
same,Activity,[1],88.18%
same,Activity,SR,86.52%
same,Activity,A549,90.89%
same,Activity,EKVX,82.36%
same,Activity,HOP-62,81.96%
same,Activity,HOP-92,94.45%
same,Activity,NCI-H226,16.9%
same,Activity,NCI-H23,88.9%
same,Activity,NCI-H322M,105.8%
same,Activity,NCI-H460,55.83%
same,Activity,NCI-H522,86.7%
same,Activity,COLO 205,96.36%
same,Activity,HCC 2998,109.37%
same,Activity,HCT-116,81.87%
same,Activity,HCT-15,97.68%
same,Activity,HT-29,93.03%
same,Activity,KM12,93.39%
same,Activity,SW-620,93.2%
same,Activity,SF-268,95.57%
same,Activity,SF-295,74.11%
same,Activity,SF-539,96.45%
same,Activity,SNB-19,93.46%
same,Activity,SNB-75,80.99%
same,Activity,U-251,89.34%
same,Activity,LOX IMVI,87%
same,Activity,Malme-3M,92.02%
same,Activity,M14,93.78%
same,Activity,MDA-MB-435,106.21%
same,Activity,SK-MEL-2,90.21%
same,Activity,SK-MEL-28,98.38%
same,Activity,SK-MEL-5,90.4%
same,Activity,UACC-257,93.1%
same,Activity,UACC-62,78.13%
same,Activity,IGROV-1,85.79%
same,Activity,OVCAR-3,95.7%
same,Activity,OVCAR-4,88.56%
same,Activity,OVCAR-5,43.95%
same,Activity,OVCAR-8,97.42%
same,Activity,NCI/ADR-RES,100.71%
same,Activity,SK-OV-3,71.03%
same,Activity,786-0,100.84%
same,Activity,A498,89.58%
same,Activity,ACHN,84.07%
same,Activity,CAKI-1,89.4%
same,Activity,RXF 393,92.68%
same,Activity,SN12C,101.76%
same,Activity,TK-10,154.6%
same,Activity,UO-31,71.93%
same,Activity,PC-3,84.66%
same,Activity,DU-145,103.96%
same,Activity,MCF7,72.9%
same,Activity,MDA-MB-231,89.94%
same,Activity,[2],90.49%
same,Activity,BT-549,107.13%
same,Activity,T47D,67.17%
same,Activity,MDA-MB-468,76.71%
CC1=NN(c2cccc(Cl)c2)C(=O)/C1=C\c1cn(C(=O)c2ccc(Cl)cc2)c2ccccc12,Activity,CCRF-CEM,118.43%
same,Activity,HL-60(TB),117.42%
same,Activity,K562,107.93%
same,Activity,MOLT-4,99.47%
same,Activity,[1],97.03%
same,Activity,SR,96.12%
same,Activity,A549,96.27%
same,Activity,EKVX,79.35%
same,Activity,HOP-62,94.61%
same,Activity,HOP-92,99.69%
same,Activity,NCI-H226,86.8%
same,Activity,NCI-H23,91.24%
same,Activity,NCI-H322M,109.45%
same,Activity,NCI-H460,109.18%
same,Activity,NCI-H522,100.77%
same,Activity,COLO 205,113.51%
same,Activity,HCC 2998,108.88%
same,Activity,HCT-116,100.16%
same,Activity,HCT-15,91.41%
same,Activity,HT-29,101.17%
same,Activity,KM12,93.09%
same,Activity,SW-620,99.26%
same,Activity,SF-268,98.24%
same,Activity,SF-295,102.34%
same,Activity,SF-539,97.75%
same,Activity,SNB-19,99.84%
same,Activity,SNB-75,80.97%
same,Activity,U-251,94.02%
same,Activity,LOX IMVI,90.49%
same,Activity,Malme-3M,101.23%
same,Activity,M14,96.55%
same,Activity,MDA-MB-435,120.68%
same,Activity,SK-MEL-2,105.09%
same,Activity,SK-MEL-28,112.94%
same,Activity,SK-MEL-5,90.74%
same,Activity,UACC-257,105.58%
same,Activity,UACC-62,90.62%
same,Activity,IGROV-1,75.7%
same,Activity,OVCAR-3,97.57%
same,Activity,OVCAR-4,99.58%
same,Activity,OVCAR-5,97.61%
same,Activity,OVCAR-8,98.63%
same,Activity,NCI/ADR-RES,107.61%
same,Activity,SK-OV-3,91.35%
same,Activity,786-0,104.1%
same,Activity,A498,123.09%
same,Activity,ACHN,88.25%
same,Activity,CAKI-1,92.37%
same,Activity,RXF 393,94.47%
same,Activity,SN12C,92.22%
same,Activity,TK-10,167.41%
same,Activity,UO-31,76.43%
same,Activity,PC-3,95.29%
same,Activity,DU-145,104.66%
same,Activity,MCF7,87.82%
same,Activity,MDA-MB-231,87.79%
same,Activity,[2],92.29%
same,Activity,BT-549,95.84%
same,Activity,T47D,79.84%
same,Activity,MDA-MB-468,103.55%
